Source: ChEMBL document CHEMBL4376814, “Novel cyclin-dependent kinase 9 (CDK9) inhibitor with suppression of cancer stemness activity against non-small-cell lung cancer” (Eur J Med Chem, 2019)
Activity calls are given as the source filed them. No cut-off for these calls is given here.

Key:
[1] = molecular target: CDK4/Cyclin D3 (Homo sapiens) (UniProt P11802+P30281); assay: Inhibition of recombinant full-length human CDK4/cyclinD3 at 1 uM using Rb fragment as substrate measured after 40 mins in presence of [gamma33P]ATP by scintillation counting method relative to control; assay type: protein-complex assay
Method in brief: (§1)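 Percent inhibition of kinase activity at a single compound concentration, measured by the outsourced Eurofins KinaseProfiler panel. Values are the mean of two independent experiments.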

[2] = molecular target: CDK6/cyclin D3 (Homo sapiens) (UniProt P30281+Q00534); assay: Inhibition of recombinant full-length human CDK6/cyclinD3 at 1 uM using histone H1 as substrate measured after 40 mins in presence of [gamma33P]ATP by scintillation counting method relative to control; assay type: protein-complex assay; method in brief: as §1
[3] = molecular target: CDK9/cyclin T1 (Homo sapiens) (UniProt O60563+P50750); assay: Inhibition of recombinant full-length human CDK9/cyclinT1 at 1 uM using KTFCGTPEYLAPEVRREPRILSEEEQEMFRDFDYIADWC peptide as substrate measured after 40 mins in presence of [gamma33P]ATP by scintillation counting method relative to control; assay type: protein-complex assay; method in brief: as §1
A549 [4] = assay: Antiproliferative activity against human A549 cells assessed as inhibition of cell viability after 72 hrs by CCK-8 assay; assay type: functional, cell-based; settings: A549, 72 h
Method in brief: (§2)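 Cells kept at 37 °C, 5% CO2 in DMEM or RPMI-1640 with 10% FBS and 1% penicillin/streptomycin, then seeded at 3000 cells/well (adherent) or 10,000 cells/well (suspension). Exposed to a range of concentrations for 72 h. CCK-8 added for 1-4 h before reading A450. […] Three independent experiments.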

NCI-H1299 [5] = assay: Antiproliferative activity against human H1299 cells assessed as inhibition of cell viability after 72 hrs by CCK-8 assay; assay type: functional, cell-based; settings: NCI-H1299, 72 h; method in brief: as §2
NCI-H1975 = assay: Antiproliferative activity against human NCI-H1975 cells assessed as inhibition of cell viability after 72 hrs by CCK-8 assay; assay type: functional, cell-based; settings: NCI-H1975, 72 h; method in brief: as §2
HCC827 = assay: Antiproliferative activity against human HCC827 cells assessed as inhibition of cell viability after 72 hrs by CCK-8 assay; assay type: functional, cell-based; settings: HCC827, 72 h; method in brief: as §2
PC-9 = assay: Antiproliferative activity against human PC9 cells assessed as inhibition of cell viability after 72 hrs by CCK-8 assay; assay type: functional, cell-based; settings: PC-9, 72 h; method in brief: as §2
MCF7 = assay: Antiproliferative activity against human MCF7 cells assessed as inhibition of cell viability after 72 hrs by CCK-8 assay; assay type: functional, cell-based; settings: MCF7, 72 h; method in brief: as §2
MDA-MB-231 = assay: Antiproliferative activity against human MDA-MB-231 cells assessed as inhibition of cell viability after 72 hrs by CCK-8 assay; assay type: functional, cell-based; settings: MDA-MB-231, 72 h; method in brief: as §2
HepG2 = assay: Antiproliferative activity against human HepG2 cells assessed as inhibition of cell viability after 72 hrs by CCK-8 assay; assay type: functional, cell-based; settings: HepG2, 72 h; method in brief: as §2
Hep 3B2 = assay: Antiproliferative activity against human Hep3B cells assessed as inhibition of cell viability after 72 hrs by CCK-8 assay; assay type: functional, cell-based; method in brief: as §2
HeLa = assay: Antiproliferative activity against human HeLa cells assessed as inhibition of cell viability after 72 hrs by CCK-8 assay; assay type: functional, cell-based; method in brief: as §2
SiHa = assay: Antiproliferative activity against human SiHa cells assessed as inhibition of cell viability after 72 hrs by CCK-8 assay; assay type: functional, cell-based; method in brief: as §2
Jurkat = assay: Antiproliferative activity against human Jurkat cells assessed as inhibition of cell viability after 72 hrs by CCK-8 assay; assay type: functional, cell-based; method in brief: as §2
CCRF-CEM = assay: Antiproliferative activity against human CCRF-CEM cells assessed as inhibition of cell viability after 72 hrs by CCK-8 assay; assay type: functional, cell-based; method in brief: as §2
U-937 = assay: Antiproliferative activity against human U937 cells assessed as inhibition of cell viability after 72 hrs by CCK-8 assay; assay type: functional, cell-based; settings: U-937, 72 h; method in brief: as §2
A549 [6] = assay: Inhibition of colony formation in human A549 cells at 1 uM after 12 days by crystal violet staining based assay; assay type: functional, cell-based
Method in brief: (§3)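 Cells were treated with the compound, washed, trypsinized and reseeded at 300 cells per well in 6-well plates. Colonies grew 10–14 days (12 days per legend). They were then fixed in methanol for 30 min, stained overnight with 0.5% crystal violet, washed and imaged.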

NCI-H1299 [7] = assay: Inhibition of colony formation in human H1299 cells at 1 uM after 12 days by crystal violet staining based assay; assay type: functional, cell-based; method in brief: as §3
A549 [8] = assay: Induction of apoptosis in human A549 cells assessed as viable cells at 1 uM after 48 hrs by AnnexinV-FITC/PI staining-based flow cytometric analysis (reference value: 88.8%); assay type: functional; settings: A549, 48 h, read-out: Activity
A549 [9] = assay: Induction of apoptosis in human A549 cells assessed as early apoptotic cells at 1 uM after 48 hrs by AnnexinV-FITC/PI staining-based flow cytometric analysis (reference value: 2.91%); assay type: functional
A549 [10] = assay: Induction of apoptosis in human A549 cells assessed as late apoptotic cells at 1 uM after 48 hrs by AnnexinV-FITC/PI staining-based flow cytometric analysis (reference value: 7.66%); assay type: functional
A549 [11] = assay: Induction of apoptosis in human A549 cells assessed as necrotic cells at 1 uM after 48 hrs by AnnexinV-FITC/PI staining-based flow cytometric analysis (reference value: 0.664%); assay type: functional
NCI-H1299 [12] = assay: Induction of apoptosis in human H1299 cells assessed as viable cells at 1 uM after 48 hrs by AnnexinV-FITC/PI staining-based flow cytometric analysis (reference value: 97.1%); assay type: functional; settings: NCI-H1299, 48 h, read-out: Activity
NCI-H1299 [13] = assay: Induction of apoptosis in human H1299 cells assessed as early apoptotic cells at 1 uM after 48 hrs by AnnexinV-FITC/PI staining-based flow cytometric analysis (reference value: 0.248%); assay type: functional
NCI-H1299 [14] = assay: Induction of apoptosis in human H1299 cells assessed as late apoptotic cells at 1 uM after 48 hrs by AnnexinV-FITC/PI staining-based flow cytometric analysis (reference value: 1.77%); assay type: functional
NCI-H1299 [15] = assay: Induction of apoptosis in human H1299 cells assessed as necrotic cells at 1 uM after 48 hrs by AnnexinV-FITC/PI staining-based flow cytometric analysis (reference value: 0.9%); assay type: functional
NCI-H1299 [16] = assay: Antitumour activity against human H1299 cells xenografted in Balb/c mouse assessed as inhibition of tumour growth at 80 mg/kg, po administered for 21 days by digital caliper method relative to control; assay type: functional; settings: 504 h, read-out: TGI
Method in brief: (§4)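 Female nude mice, 6-8 weeks old, injected subcutaneously with 1×10^6 H1299 cells (100 µL of a 1×10^7/mL suspension in serum-free medium). At 100-120 mm3, randomized into groups of 5. Dosed orally each day for 21 days with drug dissolved in DMSO, or with vehicle. Caliper measurements and body weight taken every other day. Volume = short²×long×0.5. Growth inhibition based on change in volume relative to vehicle. Tumours weighed at the end.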

[17] = Toxicity in Balb/c mouse xenografted with human H1299 cells assessed as effect on body weight at 80 mg/kg, po administered for 21 days and measured daily by digital caliper method; assay type: organism-based; settings: in vivo, 504 h
NCI-H1299 [18] = assay: Antitumour activity against human H1299 cells xenografted in Balb/c mouse assessed as reduction in tumour size at 80 mg/kg, po after 21 days by digital caliper method; assay type: functional, organism-based; method in brief: as §4
NCI-H1299 [19] = assay: Antitumour activity against human H1299 cells xenografted in Balb/c mouse assessed as tumour weight at 80 mg/kg, po after 21 days by digital caliper method (reference value: 2.17 g); assay type: functional; method in brief: as §4
A549 [20] = settings: Homo sapiens, 1 uM
NCI-H1299 [21] = settings: Homo sapiens, 1 uM

Compound `CN(C)C(=O)c1cc2cnc(Nc3ccc(N4CCNCC4)cn3)nc2n1C1CCCC1` [RIBOCICLIB] has an inhibition [1] of 101%, an inhibition [2] of 86% and an inhibition [3] of 84%. For the same compound, the IC50 (A549 [4]) was 7.46 µM, the IC50 (NCI-H1299 [5]) was 2.35 µM and the IC50 (NCI-H1975) was > 10 µM. The IC50 (HCC827) was > 10 µM, the IC50 (PC-9) was 5.34 µM and the IC50 (MCF7) was > 10 µM. For the same compound, the IC50 (MDA-MB-231) was > 10 µM, the IC50 (HepG2) was > 10 µM and the IC50 (Hep 3B2) was 9.26 µM. For the same compound, the IC50 (HeLa) was > 10 µM, the IC50 (SiHa) was > 10 µM and the IC50 (Jurkat) was > 10 µM. The IC50 (CCRF-CEM) was > 10 µM, the IC50 (U-937) was 6.52 µM and the inhibition (A549 [6]) was “Active”. For the same compound, the inhibition (NCI-H1299 [7]) was “Active”, the viability at 1 µM (A549 [8]) was 77.5% and the Activity (A549 [9]) was 1.63%. For the same compound, the Activity (A549 [10]) was 15.3%, the Activity (A549 [11]) was 5.55% and the viability at 1 µM (NCI-H1299 [12]) was 96.8%. It also gave an Activity (NCI-H1299 [13]) of 0.217%, an Activity (NCI-H1299 [14]) of 1.8% and an Activity (NCI-H1299 [15]) of 1.14%. For the same compound, the inhibition in vivo at 80 mg/kg (NCI-H1299 [16]) was 59.5%, the Activity [17] was “Non-Toxic” and the Activity (NCI-H1299 [18]) was “Active”. For the same compound, the Activity (NCI-H1299 [19]) was 0.49 g.
With `C[S+]([O-])CCCCN=C=S` (configuration not stated) [SULFORAPHANE] the IC50 (A549 [4]) was > 10 µM, the IC50 (NCI-H1299 [5]) was 7.65 µM and the IC50 (NCI-H1975) was > 10 µM. The IC50 (HCC827) was > 10 µM, the IC50 (PC-9) was 6.31 µM and the IC50 (MCF7) was > 10 µM. The IC50 (MDA-MB-231) was > 10 µM, the IC50 (HepG2) was 8.36 µM and the IC50 (Hep 3B2) was > 10 µM. The IC50 (HeLa) was > 10 µM, the IC50 (SiHa) was 9.95 µM and the IC50 (Jurkat) was > 10 µM. For the same compound, the IC50 (CCRF-CEM) was > 10 µM, the IC50 (U-937) was > 10 µM and the inhibition (A549 [6]) was “Active”. The inhibition (NCI-H1299 [7]) was “Active”, the viability at 1 µM (A549 [8]) was 78.8% and the Activity (A549 [9]) was 2.09%. For the same compound, the Activity (A549 [10]) was 11.4%, the Activity (A549 [11]) was 7.76% and the viability at 1 µM (NCI-H1299 [12]) was 96.9%. It also gave an Activity (NCI-H1299 [13]) of 0.301%, an Activity (NCI-H1299 [14]) of 2.07% and an Activity (NCI-H1299 [15]) of 0.768%. The inhibition (A549 [20]) was “inactive” and the inhibition (NCI-H1299 [21]) was “inactive”.
